EWS-Fli block: blocks EWS/Fli oncoprotein-driven transcription; hit rate 0.67% among 350,000; A673 NR0B1-luciferase reporter, viability-normalised; AID 651661; inhibition, % at 12.6 µM;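 active means mean inhibition of at least 50% after viability correction, with every replicate also passing that limit; inconclusive means mean reaches 50% but only one of two replicates passes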;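 further: firefly luciferase signal divided by Alamar Blue viability fluorescence both relative to DMSO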
Xi reactivation: activators of X-chromosome reactivation in mouse fibroblasts; activation, % at 7.58 µM; hit rate 0.055% among 360,000; XiGFP mouse fibroblasts, % GFP-positive cells imaging, 3 d; cells co-treated with 5-aza-dC sensitizer; scaled so ellipticine positive control = 100%; AID 743238;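 active means mean normalized replicate activation at least 10% and every replicate at or above 10%; inconclusive means only one of the two criteria met; inactive means mean below 10% and not all replicates reach 10%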;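 further: 0% = median of on-plate neutral control wells and 100% = ellipticine 6 µM median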
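assay system = SV40-immortalized XiGFP fibroblast cells, line 68-5-11 | buffer or medium = DMEM plus 5-aza-dC sensitizer | doses = single-point pinned compound dosing | times = 3-day compound exposure, then 15 min fixation at room temperature | benchmarks = positive control ellipticine, 6 µM final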
LGR2 inh: inhibitors of bursicon-induced Drosophila LGR2 receptor cAMP signaling | HEK293 LGR2, CRE-luciferase, bursicon-stimulated, 4 h | inhibition, % at 9.99 µM | hit rate 0.35% among 380,000 | AID 720647;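 active means drop in luminescence signal, shown as inhibition above about 50% in the replicate tests, limit read from the data, passing the limit was not always enough; inconclusive means probably only some replicates passing the limit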;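 further: agonist challenge used bursicon conditioned medium at about half maximal strength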
TWEAK Fn14 block: blocks TWEAK-Fn14 interaction in a reporter cell assay | TWEAK-stimulated Fn14 reporter cells, luciferase luminescence, 8 h | inhibition, % at 10 µM | hit rate 2% among 360,000; in the data active means inhibition above about 50%
TROY NFkB inh: blocks TROY-dependent signaling in reporter cells. Q293 LMP1-TROYcd NF-kB luciferase reporter, 4 h. inhibition, % at 10 µM. hit rate 0.98% among 360,000;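 active means compounds whose plate-normalised and pattern-corrected inhibition of the luciferase reporter signal at the single screening dose is 50% or more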
FN deposit inh: fibronectin deposition inhibition; AH1F fibroblasts, Alexa488-fibronectin deposition fluorescence, overnight; inhibition, % at 12.6 µM; hit rate 0.086% among 350,000; AID 743247;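 active means mean inhibition across replicates of 30% or more, regardless of how many single replicates reach that level; inconclusive means mean under 30% yet at least half of replicates reach 30%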;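 further: positive control wells lacked labelled fibronectin entirely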
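Assay system: AH1F fibroblast monolayer, labelled fibronectin deposition. Amount: 10000 cells per well. Also added: labelled fibronectin 24 nM. Compound: single-point pinned compound. Incubation: cell attachment 1 h, compound and FN exposure overnight. Detection: fluorescence after three HBSS washes, excitation 485 nm, emission 525 nm. Read-out: inhibition of fibronectin deposition signal.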
The depositor's hits bear a star; ? = inconclusive; . = no result shown. A selection: hits, their analogues and other compounds. The true share with any hit is near 2.3%.

SMILES	EWS-Fli block	Xi reactivation	LGR2 inh	TWEAK Fn14 block	TROY NFkB inh	FN deposit inh
Cc1ccc(C(=O)O/N=C(\N)c2ccccn2)cc1C	74.4*	0.1	97.5*	99.0*	80.9*	-2.6
C[C@H](CO)N1C[C@H](C)[C@H](CN(C)C(=O)Nc2cccc3ccccc23)OCCCC[C@H](C)Oc2ccc(NC(=O)NC3CCCCC3)cc2C1=O	23.6	0.3	60.0*	.	.	16.1
COc1ccccc1NC(=O)c1cc2cc(Br)ccc2cc1O	-5.6	0.0	45.1	67.4*	38.4	-2.1
Cc1nc(SCC(=O)Nc2nc3ccccc3s2)c(C#N)c(C)c1C	87.4*	0.0	92.8*	106.8*	91.7*	15.2
C[C@H]1CN([C@@H](C)CO)C(=O)c2cc(-c3cccc(C#N)c3)cnc2O[C@@H]1CN(C)C(=O)c1ccccn1	7.1	-2.0	6.0	.	.	.
c1ccc2c(c1)[nH]c1c(N3CCC4(CC3)OCCO4)ncnc12	.	.	.	21.4	8.9	.
COc1cccc(CC(=O)OCC(=O)NCCc2ccc(F)cc2)c1	-2.1	0.0	-8.2	53.8*	-7.5	-0.7
COCC(=O)Nc1ccc2c(c1)C(=O)N(C)C[C@@H](OC)[C@H](C)CN(Cc1cncnc1)[C@@H](C)CO2	9.1	0.5	17.9	.	.	-11.5
C[C@@H]1CN([C@@H](C)CO)C(=O)c2cccc(NC(=O)c3ccncc3)c2O[C@H]1CN(C)C	-4.4	0.3	.	.	.	.
CCn1c(SCC(=O)Nc2nc3ccc(OC)cc3s2)nc2c1c(=O)n(C)c(=O)n2C	.	.	54.5*	58.2*	37.0	-5.5
Cn1nnnc1Sc1ncnc2scc(-c3ccc([N+](=O)[O-])cc3)c12	18.5	0.0	91.0*	92.5*	54.1*	17.7
COc1ccc(C2NC3=C(CCC3)C3(C#N)C(OC)(OC)N=C(N)C23C#N)cc1 (stereo unspecified)	.	.	.	95.8*	53.8*	.
O=C(Nc1cccc(S(=O)(=O)c2cccc(NC(=O)c3ccco3)c2)c1)c1ccco1	2.2	-0.2	-8.4	58.8*	42.4	-0.2
O=C(c1ccccn1)N1CC(=O)N2[C@H](CO)[C@@H](c3ccc(C#Cc4ccccc4)cc3)[C@H]2C1	-8.4	0.1	8.1	.	.	.
Cc1ccc2c(c1)CCCN2S(=O)(=O)c1cccc(C(=O)Nc2ccccc2C(=O)O)c1	-27.0	-0.2	34.3	9.8	54.6*	.
CCCNC(=O)N1CC2(C1)[C@H](c1ccccc1)[C@H](CO)N2C(=O)C1CCCC1	7.4	0.2	-1.1	.	.	1.4
CCCCC1C(=O)N(c2ccccc2)N(c2ccc(O)cc2)C1=O (stereo unspecified)	45.5	2.7	.	84.4*	55.4*	-4.2
CNC[C@@H]1Oc2cc(C#Cc3ccccc3OC)ccc2S(=O)(=O)N([C@H](C)CO)C[C@H]1C	18.4	0.4	29.6	.	.	6.0
CC(C)N1CC2=C(OC(N)=C(C#N)C2c2cccnc2)/C(=C/c2cccnc2)C1 (stereo unspecified)	.	.	.	5.9	-8.8	.
CCC(C)(C)C1CCc2c(sc(NC(=O)c3ccoc3C)c2C(N)=O)C1 (stereo unspecified)	.	.	.	16.8	62.9*	11.7
O=C(Nc1ccccn1)c1ccc(-c2ccccc2)cc1	72.7*	0.0	70.3*	89.3*	54.4*	-8.7
COc1cccc(NC(=O)Cn2cc(C=O)c3ccccc32)c1	6.2	0.0	13.6	17.9	11.4	-2.6
Cc1cc([N+](=O)[O-])nn1CC(=O)NC(C)c1ccccc1 (stereo unspecified)	-6.3	0.1	3.8	110.3*	-3.5	-0.6
CSc1cccc(NC(=O)/C=C/c2ccccc2)c1	.	.	.	-14.0	-52.7	-4.6
COc1cc(C(=O)Nc2ccc(C)cn2)ccc1OCC(=O)N1CCOCC1	-22.8	0.3	-13.6	11.4	-7.4	3.9
SMILES	EWS-Fli block	Xi reactivation	LGR2 inh	TWEAK Fn14 block	TROY NFkB inh	FN deposit inh
Cc1ccc(OCCNC(=O)c2ccc(COc3ccccc3)o2)cc1	-8.7	-0.1	13.0	-2.7	0.3	1.9
Cc1nccc(-c2sc(-c3cccs3)nc2C)n1	-80.0	0.1	-47.8	-9.9	59.5*	-3.6
CCN1CCN(Cc2ccc(NC(=O)c3ccc(C)c(NC(=O)c4ccnnc4)c3)cc2C(F)(F)F)CC1	-9.4	0.4	9.3	-21.3	-5.0	-5.1
CC(=O)c1cccc(N(C(=O)c2ccco2)C(C(=O)NC2CCCC2)c2ccccc2F)c1 (stereo unspecified)	-4.5	0.1	-2.5	53.2*	-8.2	0.5
CCS(=O)(=O)N1CCC(C(=O)Oc2ccc(Br)cc2)CC1	2.4	0.3	-6.8	79.2*	-8.2	-5.4
Cc1nn(-c2ccccc2)nc1C(=O)Nc1nnc(C(F)(F)F)s1	0.4	0.0	8.9	10.9	52.1*	0.2
Fc1ccc(NC(=S)N/N=C/c2ccc(F)c(F)c2)cc1	-7.5	0.2	-95.8	-21.9	-43.4	0.0
COc1ccc(NC(=O)N(C)C[C@@H]2Oc3c(NS(=O)(=O)c4ccccc4)cccc3C(=O)N([C@@H](C)CO)C[C@H]2C)cc1	-5.1	0.0	9.3	.	.	.
COc1ccc(C(C)=O)cc1CSc1nc2ccccc2c(=O)n1-c1ccccc1	.	0.2	-14.2	-36.4	1.4	6.0
COc1ccc(-c2csc(NC(=S)NC(=O)/C=C/c3ccco3)n2)cc1OC	29.1	0.4	-16.7	3.5	19.1	-5.5
O=C(CCSc1nc(-c2ccco2)cc(C(F)(F)F)n1)NCC1CCCO1 (stereo unspecified)	.	.	.	-3.2	.	.
O=C([C@@H]1[C@@H](CO)[C@@H]2Cn3c(ccc(C4=CCCC4)c3=O)[C@H]1N2C(=O)c1ccccc1)N1CCOCC1	3.0	0.0	5.6	.	.	.
COc1ccc(CN2[C@@H]3CN(C(=O)CC(F)(F)F)c4ccccc4[C@@H]3[C@@H]2CO)cc1	-0.8	-0.1	10.6	.	.	.
N#C[C@H]1N[C@H](CO)[C@@H]1c1ccc(C2=CCCC2)cc1	-2.7	0.1	-25.5	.	.	-10.4
COc1cccc(-c2cc3onc(-c4ccccc4)c3c(=O)n2C)c1	16.6	0.0	25.5	70.4*	61.2*	-7.8
C[C@@H]1CN([C@H](C)CO)C(=O)c2cccc(NC(=O)c3nc4ccccc4s3)c2O[C@H]1CN(C)Cc1ccc(C(=O)Nc2ccccc2N)cc1	-5.5	-0.3	2.9	.	.	-2.5
Oc1cccc(-c2nc3ccccc3s2)c1	.	.	.	54.2*	15.8	.
CN(C)Cc1c(O)ccc2cc(-c3nc4ccccc4n3C)c(=O)oc12	-69.4	0.5	2.7	55.6*	21.1	-5.3
Cc1sc2nc(SCC(=O)Nc3c(C)n(C)n(-c4ccccc4)c3=O)n(C)c(=O)c2c1C	.	.	.	58.5*	7.3	0.5
COc1ccc(OC)c2c1C(=O)c1ccccc1C2=O	.	.	.	.	.	1.6
CCC(=O)N1[C@@H](CO)[C@H](c2ccccc2)C12CN(C(=O)c1ccc3c(c1)OCO3)C2	.	0.1	38.8	.	.	-18.9

Screens as filed in PubChem BioAssay.
